From ChEMBL document CHEMBL1154181 (J Med Chem, 2009)
pIC50: −log10 of the molar value.

Experiments:
[1] = system: Mus musculus; assay: Antinociceptive activity against thermal nociception in po dosed CD1 mouse assessed as latency period to elicit jumping or hind paw licking at 1 mg/kg, po measured after 15 to 90 mins postdose by hot plate method in presence of 0.1 to 1 mg/kg, ip alpha-1-adrenergic receptor antagonist prazosin administered 15 mins before compound infusion; type: functional
Procedure, shortened: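 Male CD-1 mice given prazosin ip (0.1 or 1 mg/kg) 15 min before oral dosing at 1 mg/kg. Tail flick: radiant heat 3–4 cm from the tail tip, cut-off 15 s. Hot plate: 48.5 °C, cut-off 60 s. Baseline is the mean of three readings 15 min apart. Latency followed over time and expressed as %MPE.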

[2] = system: Mus musculus; assay: Ratio of compound ED50 to morphine ED50 for antinociceptive activity against radiant heat-induced nociception in icv dosed CD1 mouse; type: functional
Procedure, shortened: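 Male CD-1 mice (25–30 g) given the compound or morphine hydrochloride into the right lateral ventricle. Tail flick used radiant heat focused 3–4 cm from the tail tip, with a 15 s cutoff, and latency was read at 15–120 min. %MPE was made quantal at peak time. ED50 came from at least four groups of six mice, and both ED50s were obtained the same way.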

[3] = biological target: T1, Alpha-1B adrenergic receptor (Rattus norvegicus, UniProt P15823); assay: Displacement of [3H]prazosin from adrenergic Alpha-1B receptor in Wistar rat liver membrane after 60 mins; type: cell membranes
T1 sequence (P15823 whole entry): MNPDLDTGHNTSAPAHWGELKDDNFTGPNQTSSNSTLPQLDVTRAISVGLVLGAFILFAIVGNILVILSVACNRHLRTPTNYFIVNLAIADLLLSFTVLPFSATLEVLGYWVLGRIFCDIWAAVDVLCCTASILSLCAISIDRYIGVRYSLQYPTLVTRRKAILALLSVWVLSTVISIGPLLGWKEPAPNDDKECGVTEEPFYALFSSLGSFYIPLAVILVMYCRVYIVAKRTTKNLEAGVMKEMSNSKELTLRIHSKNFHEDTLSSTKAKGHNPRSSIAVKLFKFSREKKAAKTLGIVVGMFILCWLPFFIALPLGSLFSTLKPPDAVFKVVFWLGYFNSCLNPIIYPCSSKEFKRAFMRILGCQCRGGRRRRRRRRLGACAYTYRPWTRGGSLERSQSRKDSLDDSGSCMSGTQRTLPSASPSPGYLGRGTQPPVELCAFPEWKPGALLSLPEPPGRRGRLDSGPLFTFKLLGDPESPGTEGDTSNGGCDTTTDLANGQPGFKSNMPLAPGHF

[4] = biological target: T2, Alpha-2C adrenergic receptor (Homo sapiens) (UniProt P18825); assay: Inhibition of radioligand binding to human adrenergic Alpha-2C receptor at 10 uM after 60 mins
T2 sequence (whole entry): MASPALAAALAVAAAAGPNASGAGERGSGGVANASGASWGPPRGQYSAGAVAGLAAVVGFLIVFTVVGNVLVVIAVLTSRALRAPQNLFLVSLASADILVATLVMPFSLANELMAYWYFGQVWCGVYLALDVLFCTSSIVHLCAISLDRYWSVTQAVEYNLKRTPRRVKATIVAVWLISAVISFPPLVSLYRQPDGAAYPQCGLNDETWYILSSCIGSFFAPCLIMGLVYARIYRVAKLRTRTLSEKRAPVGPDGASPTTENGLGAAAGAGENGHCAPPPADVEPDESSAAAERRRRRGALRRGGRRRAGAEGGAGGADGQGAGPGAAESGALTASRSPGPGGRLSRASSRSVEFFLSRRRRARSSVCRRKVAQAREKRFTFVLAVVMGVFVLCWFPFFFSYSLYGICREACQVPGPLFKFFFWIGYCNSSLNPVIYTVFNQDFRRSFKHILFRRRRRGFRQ

[5] = system: Mus musculus; assay: Antinociceptive activity in sc dosed mouse assessed as reduction in number of noxious stimulus-induced writhes; type: functional
[6] = system: Mus musculus; assay: (§1) Antinociceptive activity against radiant heat-induced nociception in po dosed CD1 mouse assessed as increase in tail withdrawal latency measured after 15 to 120 mins postdose by tail flick test; type: functional
Procedure, shortened: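 Male CD-1 mice, 25–30 g; oral dosing. Radiant heat focused 3–4 cm from tail tip of hand-restrained mice; tail withdrawal latency recorded, cutoff 15 s at 15 V. Baseline = mean of three readings 15 min apart; latency at 15–120 min.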

[7] = system: Mus musculus; assay: as §1, with “test in presence of 50 mg/kg, ip GABAB receptor antagonist CGP-35348 administered 30 mins before compound infusion” for “test”; type: functional
Procedure, shortened: (§2)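 Antagonist given ip 30 min before oral dosing (naloxone 1, mecamylamine 2, yohimbine 2, CGP 35348 50 mg/kg). Tail flick with radiant heat at the tail tip, cut-off 15 s; latencies at 15–120 min converted to %MPE. Peak-time quantal response (≥50% MPE); ED50 from at least four groups of six male CD-1 mice.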

[8] = system: Mus musculus; assay: as §1, with “test in presence of 2 mg/kg, ip nicotinic receptor antagonist mecamylamine hydrochloride administered 30 mins before compound infusion” for “test”; type: functional; procedure, shortened: as §2
[9] = system: Mus musculus; assay: Antinociceptive activity against thermal nociception in po dosed CD1 mouse assessed as increase in latency period to elicit jumping or hind paw licking measured after 15 to 90 mins postdose by hot plate method; type: functional
[10] = system: Mus musculus; assay: (§3) Antinociceptive activity against thermal nociception in po dosed CD1 mouse assessed as increase in latency period to elicit jumping or hind paw licking measured after 15 to 90 mins postdose by hot plate method in presence of 1 mg/kg, ip opioid receptor antagonist naloxone hydrochloride administered 30 mins before compound infusion; type: functional
Procedure, shortened: (§4)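 Antagonist given ip 30 min before oral dosing (naloxone 1, mecamylamine 2, yohimbine 2, CGP 35348 50 mg/kg). Hot plate at 48.5 ± 0.1 °C inside a cylinder, cut-off 60 s; latencies at 15–90 min as %MPE. Peak-time quantal response (≥50% MPE); ED50 from at least four groups of six male CD-1 mice.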

[11] = system: Mus musculus; assay: as §3, with “of 50” for “of 1”, “ip GABAB” for “ip opioid”, “antagonist CGP 35348” for “antagonist naloxone hydrochloride”; type: functional; procedure, shortened: as §4
[12] = system: Mus musculus; assay: as §3, with “of 2” for “of 1”, “ip nicotinic” for “ip opioid”, “antagonist mecamylamine” for “antagonist naloxone”; type: functional; procedure, shortened: as §4
[13] = biological target: T3, Alpha-1B adrenergic receptor (Rattus norvegicus) (UniProt P15823); details: Wistar, Liver, Membrane, 10 uM
T3 sequence (whole entry): T1 sequence (P15823 whole entry)

pIC50 [3]: 6.99 | Emax [4]: 71% | Emax [13]: 99%
Compound: C=Cc1c(C)nn(CCCN2CCN(c3ccc(C)cc3)CC2)c(=O)c1N
Activity [1]: 120 min | Ratio ED50 [2]: 3 | ED50 [5]: 2.5 mg/kg | ED50 [6]: 0.8 mg/kg | ED50 [7]: 0.5 mg/kg | ED50 [8]: 2.3 mg/kg | ED50 [9]: 0.5 mg/kg | ED50 [10]: 1.1 mg/kg | ED50 [11]: 0.6 mg/kg | ED50 [12]: 0.7 mg/kg
